Sampled rows, rich in hits. Any-hit rate of the full collection: about 2.5%.
Platelet DG rel = platelet dense granule release activity; AID 1663; human platelet-rich plasma, SFLLRN dense granule ATP release, luminescence; inhibition, %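 (compounds screened at 7.5 µM in platelet-rich plasma)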; hit rate 0.22% among 300,000;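 active means mean replicate score, as percent of positive control, at or above 50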
TRPC6 inh = mouse TRPC6 channel inhibition; HEK293-TRPC6, membrane potential dye, ACh-evoked depolarization; active compounds read low; Q61143; hit rate 1.1% among 310,000; AID 2553; B-score at 10 µM;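 active means B-score under library mean minus 3 SD, initial fluorescence not abnormally high, positive integrated signal ratio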;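 further: B-score derived from integrated fluorescence ratio over the kinetic read; more negative B-score means stronger inhibition of depolarization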
Target sequence (Q61143 whole entry, looked up): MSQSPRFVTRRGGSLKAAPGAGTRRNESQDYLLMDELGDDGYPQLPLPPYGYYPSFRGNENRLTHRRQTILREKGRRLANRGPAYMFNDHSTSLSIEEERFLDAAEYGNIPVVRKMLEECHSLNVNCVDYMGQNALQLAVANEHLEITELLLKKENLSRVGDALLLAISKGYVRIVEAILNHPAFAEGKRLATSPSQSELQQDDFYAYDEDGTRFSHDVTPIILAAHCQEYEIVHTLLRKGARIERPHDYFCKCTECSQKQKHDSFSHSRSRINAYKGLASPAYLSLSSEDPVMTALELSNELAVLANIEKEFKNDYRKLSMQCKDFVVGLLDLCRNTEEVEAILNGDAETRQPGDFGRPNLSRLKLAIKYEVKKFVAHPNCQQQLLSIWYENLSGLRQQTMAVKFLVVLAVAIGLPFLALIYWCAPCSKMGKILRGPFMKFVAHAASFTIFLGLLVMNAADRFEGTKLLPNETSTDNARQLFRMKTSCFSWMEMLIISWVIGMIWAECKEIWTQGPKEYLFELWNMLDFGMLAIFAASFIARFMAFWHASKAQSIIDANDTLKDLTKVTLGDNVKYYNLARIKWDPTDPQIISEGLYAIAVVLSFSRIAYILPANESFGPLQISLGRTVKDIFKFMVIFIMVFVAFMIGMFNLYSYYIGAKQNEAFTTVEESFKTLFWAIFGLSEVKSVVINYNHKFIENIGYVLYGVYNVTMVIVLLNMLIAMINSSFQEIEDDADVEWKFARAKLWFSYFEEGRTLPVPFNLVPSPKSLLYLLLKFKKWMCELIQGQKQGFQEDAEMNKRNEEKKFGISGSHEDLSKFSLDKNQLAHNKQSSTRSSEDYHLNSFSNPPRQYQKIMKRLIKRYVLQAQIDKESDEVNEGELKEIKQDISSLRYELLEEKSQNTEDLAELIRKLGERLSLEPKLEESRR
TRPC4 agonist = opens the mouse TRPC4 cation channel. HEK293 TRPC4beta/mu-opioid, Fluo4 calcium fluorescence; active compounds read high. hit rate 0.49% among 310,000. AID 2237. B-score at 10 µM;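 active means B-score above 5 SD of library B-scores, and initial fluorescence ratio not above library mean plus 5 SD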;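 further: positive B-score marks a calcium rise read as TRPC4 activation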
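Material: TRPC4beta and mu-opioid receptor HEK293 stable cells | Incubation: 45 min room-temperature Fluo4 loading, 110 s read | Detection: Kinetic Fluo4 calcium fluorescence | Measure: Integrated baseline-normalised fluorescence ratio, converted to per-well B score | Benchmarks: Low control buffer alone, high control maximal DAMGO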
TRPC4 block = inhibitors of mouse TRPC4 channel | Q9QUQ5 | HEK293 TRPC4beta/mu-opioid, DAMGO-evoked Fluo4 calcium flux; active compounds read low | hit rate 0.39% among 300,000 | AID 2247 | B-score at 10 µM;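 active means B-score over 3 SD under the library average, no early fluorescence shift, positive overall ratio signal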
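Assay system: TRPC4beta/mu-opioid receptor HEK293 cell line; compound dosing: single concentration per test compound; detection: Fluo4 Ca2+ flux fluorescence; evaluation: per-well B score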
TRPC4 potent = allosterically enhances the mouse TRPC4 cation channel; hit rate 0.42% among 310,000; AID 2227; Q9QUQ5; HEK293 TRPC4beta/mu-opioid, DAMGO EC20, Fluo-4 Ca2+ flux; active compounds read high; B-score at 10 µM;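 active means B-score of calcium response area above 5 SD of library B-scores, with initial fluorescence ratio within 5 SD of library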;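 further: B-score of integrated fluorescence ratio over time as area under calcium response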
TRPC6 act = activators of mouse TRPC6 channel. HEK293-TRPC6 membrane potential dye fluorescence; active compounds read high. B-score at 10 µM. hit rate 0.13% among 310,000. AID 2550;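 active means B-score of the integrated fluorescence ratio above library mean plus 3 SD, and starting fluorescence ratio within library mean plus 5 SD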;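 further: higher score means more depolarization so channel activation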
HEK293 MPD ctr = parental HEK293 nonspecific activity of TRPC6 modulators. hit rate 51% among 2,400. membrane potential signal change, % at 10 µM. shares compounds with TRPC6 inh. membrane potential dye fluorescence;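 active means membrane potential signal moves up or down beyond 5 SD from buffer-only wells, on both duplicate plates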
HEK293 MPD ctr 2 = second check of TRPC6 modulator effects in parental HEK293 cells; shares compounds with TRPC6 inh; membrane potential dye fluorescence; after compound, maximal acetylcholine stimulation; inhibition, % at 10 µM; hit rate 14% among 2,400; AID 488926;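 active means membrane potential signal drops by more than 5 SD from the mean control signal, in both duplicate plates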;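 further: plate controls were acetylcholine ECmax control wells for no effect and buffer only wells for full effect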
TRPC4/MOR mod = selectivity of TRPC6 modulators against mouse TRPC4; shares compounds with TRPC6 inh; HEK293 TRPC4/mu-opioid, membrane potential fluorescence; percent change from control (negative = decrease, positive = increase), % at 10 µM; hit rate 69% among 2,400;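 active means membrane potential signal moved up or down beyond 5 SD of buffer control wells, in both duplicate plates, actives on both sides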;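 further: plate controls were assay buffer wells for no effect and DAMGO maximal-effect wells for full effect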
TRPC4/MOR inh 2 = second selectivity test of TRPC6 modulators against mouse TRPC4. HEK293 TRPC4/mu-opioid, membrane potential dye fluorescence; stimulated with maximal-effect DAMGO. shares compounds with TRPC6 inh. inhibition, % at 10 µM. hit rate 55% among 2,400;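 active means drop in membrane potential signal beyond 5 SD of the control wells in both duplicate plates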;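 further: TRPC4 counter screen for TRPC6 hits run under conditions tuned for TRPC6 not TRPC4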
TRPC6 inh conf = confirmation of mouse TRPC6 inhibitors. shares compounds with TRPC6 inh. HEK293-TRPC6, membrane potential dye, ACh-evoked depolarization. inhibition, % at 10 µM. hit rate 43% among 3,300;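 active means fluorescence ratio falls more than 5 SD below the full-stimulation control mean, in both duplicate runs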;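 further: integrated fluorescence ratio of peak minus minimum over baseline after agonist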
TRPC6 act confirm = confirmation of mouse TRPC6 activators; shares compounds with TRPC6 inh; HEK293-TRPC6 membrane potential dye fluorescence, FDSS; activation, % at 10 µM; hit rate 11% among 2,800; AID 488961;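 active means ratio signal rise beyond 5 SD above unstimulated control wells' mean, seen in both duplicate runs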;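 further: plate controls were buffer EC0 wells for no effect and acetylcholine ECmax response for full effect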
Active calls of the source: *; i = inactive; . = no result shown.

SMILES | Platelet DG rel | TRPC6 inh | TRPC4 agonist | TRPC4 block | TRPC4 potent | TRPC6 act | HEK293 MPD ctr | HEK293 MPD ctr 2 | TRPC4/MOR mod | TRPC4/MOR inh 2 | TRPC6 inh conf | TRPC6 act confirm
O=C(O)c1ccc(N2CCc3ccccc32)c([N+](=O)[O-])c1 | 0 | i | i | i | i | i | . | . | . | . | . | .
CCc1ccc(S(=O)(=O)/N=C2\C=C(Nc3ccc(C(=O)O)cc3)C(=O)c3ccccc32)cc1 | 17 | -6.9* | i | i | i | i | -120%* | i | -26%* | 68%* | 36%* | i
CCOC(=O)c1ccc(NC(=S)NCc2ccc(S(N)(=O)=O)cc2)cc1 | -11 | -5.3* | i | i | i | i | i | i | i | i | 48%* | .
COc1ccc(C)cc1Nc1nc(N)c2ccccc2n1 | 7 | -10* | i | i | i | i | -221%* | 112%* | -52%* | 91%* | 100%* | i
CCOc1ccccc1N(C)C(=O)Cn1ncc2c([nH]c3ccc(C)cc32)c1=O | 0 | i | i | i | i | i | . | . | . | . | . | .
Cc1ccc(NS(=O)(=O)c2c(C(=O)N3CCCC3)c(C)n(C)c2C)cc1 | 1 | i | i | i | i | i | . | . | . | . | . | .
Cn1c(=O)[nH]c(=O)c2c1nc(N1CCN(Cc3ccccc3)CC1)n2CCSc1ncccn1 | 0 | -7.9* | i | i | i | i | -329%* | 96%* | -59%* | 62%* | 58%* | i
Cc1cc(C)c2nc(N3CCC(C(=O)NCC4CCCO4)CC3)sc2c1 (stereo unspecified) | 7 | i | i | i | i | i | . | . | . | . | . | .
COc1ccc(CCNC(=O)Nc2ccc(F)cc2F)cc1OC | 7 | i | i | i | i | i | . | . | . | . | . | .
c1ccc(C2c3[nH]c4ccccc4c3CCN2Cc2cccn2-c2ccccn2)nc1 (stereo unspecified) | 2 | i | i | i | i | i | . | . | . | . | . | .
S=c1[nH]nc(-c2cccc3ccccc23)n1-c1cccnc1 | 3 | i | i | i | i | i | . | . | . | . | . | .
CCN(CC)CCNC(=O)Cn1nc(Cc2ccncc2)c2ccccc2c1=O | -3 | -6.2* | i | i | i | i | i | i | i | i | i | i
COCCNC(=S)Nc1ccc2nc(N3CCOCC3)cc(C)c2c1 | -1 | i | i | i | i | i | . | . | . | . | . | .
CCOC(=O)N1CCN(C(=O)c2cccc(NS(=O)(=O)c3ccc(F)c(F)c3)c2)CC1 | -1 | i | i | i | i | i | . | . | . | . | . | .
COc1ccc(C2c3ccc4ccccc4c3Oc3ncn(CCN(C)C)c(=N)c32)cc1 (stereo unspecified) | -4 | -5.4* | i | i | i | i | 115%* | i | 10%* | 69%* | i | .
COc1ccc(-n2c3c(cc(C(=O)NNc4ccccc4C)c2=O)C(=O)CC(C)(C)C3)cc1 | -6 | i | i | i | i | i | . | . | . | . | . | .

Assay outcomes as filed in PubChem.
